# Experimental data: ChEMBL document CHEMBL3352485 (J Med Chem, 2014)
# Assays:
# [1] = target: T1, KiSS-1 receptor (Rattus norvegicus, UniProt Q924U1); assay: Agonist activity at rat KISS1R transfected in CHO cells assessed as intracellular calcium flux after 24 hrs by functional FLIPR assay; type: cell-based
# [2] = target: T2, KiSS-1 receptor (Homo sapiens, UniProt Q969F8); assay: Agonist activity at human KISS1R transfected in CHO cells assessed as intracellular calcium flux after 24 hrs by functional FLIPR assay; type: cell-based
# T2 sequence (Q969F8 whole entry): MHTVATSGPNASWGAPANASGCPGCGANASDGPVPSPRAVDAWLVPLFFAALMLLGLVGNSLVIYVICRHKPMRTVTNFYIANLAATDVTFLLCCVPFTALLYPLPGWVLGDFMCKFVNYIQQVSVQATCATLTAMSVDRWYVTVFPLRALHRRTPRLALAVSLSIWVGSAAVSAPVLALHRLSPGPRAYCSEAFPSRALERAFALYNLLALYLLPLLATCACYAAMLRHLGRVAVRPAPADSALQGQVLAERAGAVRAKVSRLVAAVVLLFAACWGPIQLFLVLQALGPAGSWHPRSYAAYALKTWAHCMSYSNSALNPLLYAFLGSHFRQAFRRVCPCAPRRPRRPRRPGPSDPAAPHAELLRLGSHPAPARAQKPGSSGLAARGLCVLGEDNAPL
# How it was run: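 CHO cells stably expressing human KISS1R were seeded at 15 000 cells/mL, cultured 24 h, then loaded with fluo-3 for 1 h at 37 °C in HBSS/HEPES (pH 7.4) with probenecid and FBS. Cells were washed in HBSS with 2.5 mM probenecid. Peptides came from 1 mM DMSO stocks diluted in buffer containing probenecid, 0.2% BSA and 0.1% CHAPS. Fluorescence was recorded on FLIPR for 3 min; peak counts over 0–180 s gave agonist activity.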
# [3] = target: T1, KiSS-1 receptor; assay: Displacement of radioligand from rat KISS1R transfected in CHO cells; type: cell-based
# [4] = tested on: Rattus norvegicus; assay: Testosterone-suppressive activity in Crl:CD(SD) rat assessed as number of animal with plasma testosterone level below the limit of detection at 2 nmol/hr, sc through osmotic pumps measured after 6 days by RIA; type: functional
# How it was run: (§1)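 Peptide was dissolved in distilled water or 50% DMSO as 0.1–2 mM pump solutions and delivered by ALZET osmotic pumps implanted subcutaneously in the back of 9-week-old male Crl:CD(SD) rats (n = 5) under ether. Controls received distilled-water pumps. After 6 days, rats were decapitated and plasma was recovered with aprotinin/EDTA. Testosterone was measured by RIA, and the number of rats below the detection limit (0.04 ng/mL) was counted.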
# [5] = tested on: Rattus norvegicus; assay: Testosterone-suppressive activity in Crl:CD(SD) rat assessed as number of animal with plasma testosterone level below the limit of detection at 0.3 nmol/hr, sc through osmotic pumps measured after 6 days by RIA; type: functional; how it was run: as §1
# [6] = target: T2, KiSS-1 receptor; assay: Displacement of radioligand from human KISS1R transfected in CHO cells; type: cell-based
# How it was run: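 Binding used membrane fractions prepared from CHO cells expressing recombinant human KISS1R.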
# [7] = tested on: Rattus norvegicus; assay: Testosterone-suppressive activity in Crl:CD(SD) rat assessed as number of animal with plasma testosterone level below the limit of detection at 0.5 nmol/hr, sc through osmotic pumps measured after 6 days by RIA; type: functional; how it was run: as §1
# [8] = tested on: Rattus norvegicus; assay: Testosterone-suppressive activity in Crl:CD(SD) rat assessed as number of animal with plasma testosterone level below the limit of detection at 0.1 nmol/hr, sc through osmotic pumps measured after 6 days by RIA; type: functional; how it was run: as §1
# [9] = Stability of the compound in aqueous solution (JP1) assessed as residual ratio at pH 1.2 up to 2 weeks by HPLC analysis relative to initial level; type: physicochemical
# How it was run: (§2)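 Peptides in aqueous solution at pH 1.2 (JP1, containing 10% acetonitrile), 3, 5 or 7 were kept in the dark at 37 °C for up to 2 weeks. Peptide remaining was quantified from HPLC peak area, with detection at 230–280 nm. The residual ratio (stability index) was expressed relative to the time-0 amount, taken as 100%.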
# [10] = Stability of the compound in aqueous solution assessed as residual ratio at pH 3 up to 2 weeks by HPLC analysis relative to initial level; type: physicochemical; how it was run: as §2
# [11] = Stability of the compound in aqueous solution assessed as residual ratio at pH 7 up to 2 weeks by HPLC analysis relative to initial level; type: physicochemical; how it was run: as §2
# [12] = Stability of the compound in aqueous solution assessed as residual ratio at pH 5 up to 1 week by HPLC analysis relative to initial level; type: physicochemical; how it was run: as §2
# [13] = Stability of the compound in aqueous solution assessed as residual ratio at pH 3 up to 1 week by HPLC analysis relative to initial level; type: physicochemical; how it was run: as §2
# [14] = Stability of the compound in aqueous solution assessed as residual ratio at pH 7 up to 1 week by HPLC analysis relative to initial level; type: physicochemical; how it was run: as §2
# [15] = Stability of the compound in aqueous solution (JP1) assessed as residual ratio at pH 1.2 up to 1 week by HPLC analysis relative to initial level; type: physicochemical; how it was run: as §2
# [16] = Stability of the compound in aqueous solution assessed as residual ratio at pH 5 up to 2 weeks by HPLC analysis relative to initial level; type: physicochemical; how it was run: as §2
# T1 sequence (Q924U1 whole entry): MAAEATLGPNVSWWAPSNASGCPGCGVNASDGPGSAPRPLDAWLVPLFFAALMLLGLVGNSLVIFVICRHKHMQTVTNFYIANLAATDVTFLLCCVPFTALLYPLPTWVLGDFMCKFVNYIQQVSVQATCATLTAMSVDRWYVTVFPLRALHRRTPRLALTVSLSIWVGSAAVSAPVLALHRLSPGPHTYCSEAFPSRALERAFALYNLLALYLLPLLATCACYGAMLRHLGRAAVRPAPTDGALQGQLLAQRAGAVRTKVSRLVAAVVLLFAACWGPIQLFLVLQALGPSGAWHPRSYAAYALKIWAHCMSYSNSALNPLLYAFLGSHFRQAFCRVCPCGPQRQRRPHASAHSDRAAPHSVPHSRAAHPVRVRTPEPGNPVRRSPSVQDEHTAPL
SMILES,EC50 [1] [nM],EC50 [2] [nM],Ki [6] [nM],also measured
CNC(=N)NCCC[C@H](NC(=O)[C@H](CC(C)C)NC(=O)NNC(=O)[C@H](Cc1ccccc1)NC(=O)[C@H](CO)NC(=O)[C@H](C)NC(=O)[C@@H](Cc1c[nH]c2ccccc12)NC(=O)[C@H](N)Cc1ccc(O)cc1)C(=O)N[C@@H](Cc1c[nH]c2ccccc12)C(N)=O,6.8,0.49,,
CNC(=N)NCCC[C@H](NC(=O)[C@H](CC(C)C)NC(=O)NNC(=O)[C@H](Cc1ccccc1)NC(=O)[C@H](CO)NC(=O)[C@@H](NC(=O)[C@@H](Cc1ccncc1)NC(=O)[C@H](N)Cc1ccc(O)cc1)[C@@H](C)O)C(=O)N[C@@H](Cc1c[nH]c2ccccc12)C(N)=O,32,1.3,,
CNC(=N)NCCC[C@H](NC(=O)[C@H](CC(C)C)NC(=O)NNC(=O)[C@H](Cc1ccccc1)NC(=O)[C@H](CO)NC(=O)[C@H](CC(N)=O)NC(=O)[C@@H](Cc1ccncc1)NC(=O)[C@H](N)Cc1ccc(O)cc1)C(=O)N[C@@H](Cc1c[nH]c2ccccc12)C(N)=O,6,0.87,0.074,Ki [3]: 0.13 nM; Activity [4]: 80%; Activity [5]: 40%; Activity [7]: 60%; Activity [8]: 0 rats (n = 5)
CNC(=N)NCCC[C@H](NC(=O)[C@H](CC(C)C)NC(=O)NNC(=O)[C@H](Cc1ccccc1)NC(=O)[C@H](Cc1c[nH]c2ccccc12)NC(=O)[C@H](CC(N)=O)NC(=O)[C@@H](Cc1ccncc1)NC(=O)[C@H](N)Cc1ccc(O)cc1)C(=O)N[C@@H](Cc1c[nH]c2ccccc12)C(N)=O,7.4,0.59,,
CNC(=N)NCCC[C@H](NC(=O)[C@H](CC(C)C)NC(=O)NNC(=O)[C@H](Cc1ccccc1)NC(=O)[C@@H](NC(=O)[C@H](CC(N)=O)NC(=O)[C@@H](Cc1c[nH]c2ccccc12)NC(=O)[C@@H](Cc1ccc(O)cc1)NC(=O)c1ccccc1)[C@@H](C)O)C(=O)N[C@@H](Cc1c[nH]c2ccccc12)C(N)=O,1.7,0.44,0.027,Activity [8]: 0 rats (n = 5)
CNC(=N)NCCC[C@H](NC(=O)[C@H](CC(C)C)NC(=O)NNC(=O)[C@H](Cc1ccccc1)NC(=O)[C@H](CO)NC(=O)[C@H](CC(N)=O)NC(=O)[C@@H](Cc1c[nH]c2ccccc12)NC(=O)[C@H](N)Cc1ccc(O)cc1)C(=O)N[C@@H](Cc1c[nH]c2ccccc12)C(N)=O,2.3,0.51,0.037,remaining at 336 h [9]: 33.4%; remaining at 336 h [10]: 97.1%; remaining at 336 h [11]: 28%; remaining at 168 h [12]: 96%; Ki [3]: 0.077 nM; remaining at 168 h [13]: 98.2%; remaining at 168 h [14]: 56.5%; Activity [5]: 40%; Activity [7]: 80%; remaining at 168 h [15]: 60.8%; remaining at 336 h [16]: 90.8%; Activity [8]: 0 rats (n = 5)
CNC(=N)NCCC[C@H](NC(=O)[C@H](CC(C)C)NC(=O)NNC(=O)[C@H](Cc1ccccc1)NC(=O)[C@@H]1CC(O)CN1C(=O)[C@H](CC(N)=O)NC(=O)[C@@H](Cc1ccncc1)NC(=O)[C@H](N)Cc1ccc(O)cc1)C(=O)N[C@@H](Cc1c[nH]c2ccccc12)C(N)=O (stereo partly drawn),95,2.8,,
CNC(=N)NCCC[C@H](NC(=O)[C@H](CC(C)C)NC(=O)NNC(=O)[C@H](Cc1ccccc1)NC(=O)[C@@H](NC(=O)[C@H](CC(N)=O)NC(=O)[C@@H](Cc1ccncc1)NC(=O)[C@H](N)Cc1ccc(O)cc1)c1ccccc1)C(=O)N[C@@H](Cc1c[nH]c2ccccc12)C(N)=O,110,4.4,,
CNC(=N)NCCC[C@H](NC(=O)[C@H](CC(C)C)NC(=O)NNC(=O)[C@H](Cc1ccccc1)NC(=O)[C@H](CO)NC(=O)[C@H](C)NC(=O)[C@@H](Cc1ccncc1)NC(=O)[C@H](N)Cc1ccc(O)cc1)C(=O)N[C@@H](Cc1c[nH]c2ccccc12)C(N)=O,9.3,0.7,0.2,Ki [3]: 3.6 nM; Activity [4]: 0%
CNC(=N)NCCC[C@H](NC(=O)[C@H](CC(C)C)NC(=O)NNC(=O)[C@H](Cc1ccccc1)NC(=O)[C@@H](NC(=O)[C@H](CC(N)=O)NC(=O)[C@@H](Cc1ccncc1)NC(=O)[C@H](N)Cc1ccc(O)cc1)[C@@H](C)O)C(=O)N[C@@H](Cc1c[nH]c2ccccc12)C(N)=O,5.7,1.6,0.086,
CC(C)C[C@H](NC(=O)CNC(=O)[C@H](Cc1ccccc1)NC(=O)[C@H](CO)NC(=O)[C@H](CC(N)=O)NC(=O)[C@H](Cc1c[nH]c2ccccc12)NC(=O)[C@H](CC(N)=O)NC(=O)[C@@H](N)Cc1ccc(O)cc1)C(=O)N[C@@H](CCCNC(=N)N)C(=O)N[C@@H](Cc1ccccc1)C(N)=O [KISSPEPTIN-10],,0.96,0.035,
CNC(=N)NCCC[C@H](NC(=O)[C@H](CC(C)C)NC(=O)NNC(=O)[C@H](Cc1ccccc1)NC(=O)[C@@H](NC(=O)[C@H](CC(N)=O)NC(=O)[C@@H](Cc1ccncc1)NC(=O)[C@H](N)Cc1ccc(O)cc1)C(C)(C)C)C(=O)N[C@@H](Cc1c[nH]c2ccccc12)C(N)=O,22,1.5,,
CNC(=N)NCCC[C@H](NC(=O)[C@H](CC(C)C)NC(=O)NNC(=O)[C@H](Cc1ccccc1)NC(=O)[C@@H]1CCCN1C(=O)[C@H](CC(N)=O)NC(=O)[C@@H](Cc1ccncc1)NC(=O)[C@H](N)Cc1ccc(O)cc1)C(=O)N[C@@H](Cc1c[nH]c2ccccc12)C(N)=O,13,1.2,0.096,Activity [7]: 20%
CNC(=N)NCCC[C@H](NC(=O)[C@H](CC(C)C)NC(=O)NNC(=O)[C@H](Cc1ccccc1)NC(=O)[C@@H](NC(=O)[C@H](CC(N)=O)NC(=O)[C@@H](Cc1c[nH]c2ccccc12)NC(=O)[C@H](N)Cc1ccc(O)cc1)C(C)C)C(=O)N[C@@H](Cc1c[nH]c2ccccc12)C(N)=O,2.2,0.31,0.028,Activity [7]: 0%
CNC(=N)NCCC[C@H](NC(=O)[C@H](CC(C)C)NC(=O)NNC(=O)[C@H](Cc1ccccc1)NC(=O)[C@@H](NC(=O)[C@H](CC(N)=O)NC(=O)[C@@H](Cc1ccncc1)NC(=O)[C@H](N)Cc1ccc(O)cc1)C(C)C)C(=O)N[C@@H](Cc1c[nH]c2ccccc12)C(N)=O,12,1.8,0.052,Activity [4]: 80%; Activity [7]: 0%
CNC(=N)NCCC[C@H](NC(=O)[C@H](CC(C)C)NC(=O)NNC(=O)[C@H](Cc1ccccc1)NC(=O)[C@@H](NC(=O)[C@H](C)NC(=O)[C@@H](Cc1c[nH]c2ccccc12)NC(=O)[C@H](N)Cc1ccc(O)cc1)[C@@H](C)O)C(=O)N[C@@H](Cc1c[nH]c2ccccc12)C(N)=O,13,0.63,,
CC[C@H](NC(=O)[C@@H](Cc1c[nH]c2ccccc12)NC(=O)[C@H](N)Cc1ccc(O)cc1)C(=O)N[C@@H](CO)C(=O)N[C@@H](Cc1ccccc1)C(=O)NNC(=O)N[C@@H](CC(C)C)C(=O)N[C@@H](CCCNC(=N)NC)C(=O)N[C@@H](Cc1c[nH]c2ccccc12)C(N)=O,2.8,0.64,0.12,Ki [3]: 0.83 nM; Activity [4]: 0%
CNC(=N)NCCC[C@H](NC(=O)[C@H](CC(C)C)NC(=O)NNC(=O)[C@H](Cc1ccccc1)NC(=O)[C@@H](NC(=O)[C@H](CC(N)=O)NC(=O)[C@@H](Cc1c[nH]c2ccccc12)NC(=O)[C@@H](Cc1ccc(O)cc1)NC(=O)C1CC1)[C@@H](C)O)C(=O)N[C@@H](Cc1c[nH]c2ccccc12)C(N)=O,4.2,0.82,0.034,Ki [3]: 0.087 nM
